Data reported in PMC6988732 (The Biochemical journal, 2013).
Numbering of substitutions follows the chain as printed. Several values for one entry are separate records, joined by “and”; a condition that tells them apart may be missing. Identical values can stand only once.

Legend:
Assay in all cases: [3H]PDBu binding assay
PKCθC1B wild-type = target: T1, PKCθC1B wild-type (Mus musculus, UniProt Q02111)
T1 sequence (Q02111 232-281): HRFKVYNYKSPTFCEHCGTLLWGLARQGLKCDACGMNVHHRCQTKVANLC
How it was run: (§1)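 GST-cleaved mouse PKCθ C1B (residues 232–281), E. coli-expressed, affinity/gel-filtration purified. PEG-precipitation [3H]PDBu binding; Kd from saturable plus linear non-specific fit. Ki: [3H]PDBu at 2–5-fold each construct's Kd, DOG or SAG 1–100000 nM, dried from chloroform with phospholipid, sonicated. PS dependence: total phospholipid 100 μg/ml, PS 0–100%, remainder PC, relative to 100% PS. Means ± S.E.M., three independent experiments.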

PKCθC1B Y239A = target: T2, PKCθC1B Y239A (Mus musculus, UniProt Q02111, Y239A)
T2 sequence (Q02111 232-281 Y239A): T1 sequence (Q02111 232-281) with Y8A
How it was run: as §1

PKCθC1B T243A = target: T3, PKCθC1B T243A (Mus musculus, UniProt Q02111, T243A)
T3 sequence (Q02111 232-281 T243A): T1 sequence (Q02111 232-281) with T12A
How it was run: as §1

PKCθC1B W253G = target: T4, PKCθC1B W253G (Mus musculus, UniProt Q02111, W253G)
T4 sequence (Q02111 232-281 W253G): T1 sequence (Q02111 232-281) with W22G

PKCθC1B L255G = target: T5, PKCθC1B L255G (Mus musculus, UniProt Q02111, L255G)
T5 sequence (Q02111 232-281 L255G): T1 sequence (Q02111 232-281) with L24G
How it was run: as §1

PKCθC1B Q258G = target: T6, PKCθC1B Q258G (Mus musculus, UniProt Q02111, Q258G)
T6 sequence (Q02111 232-281 Q258G): T1 sequence (Q02111 232-281) with Q27G
How it was run: as §1

CCCCC/C=C\C/C=C\C/C=C\C/C=C\CCCC(=O)OC(CO)COC(=O)CCCCCCCCCCCCCCCCC (stereo not drawn) [SAG, sn-1-stearoyl 2-arachidonyl glycerol]
stronger binding affinity for SAG than for DOG (PKCθC1B wild-type; C1B domain of PKCθ): 2 fold | Ki/Kd (PKCθC1B wild-type; PKCθ C1B WT, Ki of the diacylglycerol over Kd of PDBu): 22 | Ki (PKCθC1B wild-type; PKCθ C1B WT, competition of [3H]PDBu binding, mean ± S.E.M.): 8.7 ± 2 nM | Ki/Kd (PKCθC1B Y239A; PKCθ C1B Y239A, Ki of the diacylglycerol over Kd of PDBu): 11 | Ki (PKCθC1B Y239A; PKCθ C1B Y239A, competition of [3H]PDBu binding, mean ± S.E.M.): 35.1 ± 5.1 nM | reduction in binding affinity compared with the wild-type (PKCθC1B Y239A; Y239A vs wild-type PKCθC1B (Kd for PDBu, Ki for DOG/SAG)): 4.13 fold | Ki/Kd (PKCθC1B T243A; PKCθ C1B T243A, Ki of the diacylglycerol over Kd of PDBu): 9 | Ki (PKCθC1B T243A; PKCθ C1B T243A, competition of [3H]PDBu binding, mean ± S.E.M.): 5.5 ± 1.5 nM | reduction in binding affinity compared with the wild-type (PKCθC1B T243A; T243A vs wild-type PKCθC1B (Kd for PDBu, Ki for DOG/SAG)): 0.63 fold | Ki/Kd (PKCθC1B W253G; PKCθ C1B W253G, Ki of the diacylglycerol over Kd of PDBu): 92 | Ki (PKCθC1B W253G; PKCθ C1B W253G, competition of [3H]PDBu binding, mean ± S.E.M.): 271 ± 22 nM | reduction in binding affinity compared with the wild-type (PKCθC1B W253G; W253G vs wild-type PKCθC1B (Kd for PDBu, Ki for DOG/SAG)): 31.1 fold and 31 fold | reduction in binding affinity compared with the wild-type (PKCθC1B L255G; L255G vs wild-type PKCθC1B (Kd for PDBu, Ki for DOG/SAG)): 8.16 fold | Ki/Kd (PKCθC1B L255G; PKCθ C1B L255G, Ki of the diacylglycerol over Kd of PDBu): 16 | Ki (PKCθC1B L255G; PKCθ C1B L255G, competition of [3H]PDBu binding, mean ± S.E.M.): 71 ± 10 nM | Ki/Kd (PKCθC1B Q258G; PKCθ C1B Q258G, Ki of the diacylglycerol over Kd of PDBu): 3 | Ki (PKCθC1B Q258G; PKCθ C1B Q258G, competition of [3H]PDBu binding, mean ± S.E.M.): 2260 ± 330 nM | reduction in binding affinity compared with the wild-type (PKCθC1B Q258G; Q258G vs wild-type PKCθC1B (Kd for PDBu, Ki for DOG/SAG)): 260 fold
